Structures are written as SMILES.

This passage reports Ki and EC50 results from ChEMBL document CHEMBL1145038 (J Med Chem, 2003).

The target in experiment [1] is T1, Histamine H3 receptor (Rattus norvegicus, UniProt Q9QYN8). Description: Affinity against rat Histamine H3 receptor using [3H]N-alpha-methyl histamine. In a few lines:
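Male Sprague–Dawley rat brain homogenate without cerebellum (800 μg) incubated 1 h at 25 °C in 50 mM Na₂HPO₄/KH₂PO₄, pH 7.5, with 0.25 nM [³H]Nα-methylhistamine. Filtered on GF/B, scintillation counted. Nonspecific binding with 10 μM thioperamide. IC50 by log probit; Ki = IC50/(1+L/Ka), Ka from Rosenthal analysis of saturation at 0.1–3.0 nM. Mean ± SE.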

Experiment [2] deals with T2, Histamine H3 receptor (Homo sapiens, UniProt Q9Y5N1). Put plainly: Inhibition of human Histamine H3 receptor.
For experiment [3], the target named is T1, Histamine H3 receptor. Put plainly: Inhibition of rat Histamine H3 receptor using [3H]N-alpha-methyl histamine. In a few lines:
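Male Sprague–Dawley rat brain (minus cerebellum) homogenate, 800 μg, incubated 1 h at 25 °C in 50 mM Na2HPO4/KH2PO4 pH 7.5 with 0.25 nM radioligand. Bound ligand separated on GF/B filters and counted by scintillation; nonspecific binding taken with 10 μM thioperamide. […] Mean ± SE.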

A further experiment has as its target Histamine H4 receptor (Homo sapiens, UniProt Q9H3N8). Put plainly: Inhibition of human Histamine H4 receptor.
For experiment [4], the target named is T2, Histamine H3 receptor. Description: Inhibition of human H3-receptor using [3H]N-alpha-methyl histamine. In a few lines: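 Membrane fractions from stably transfected CHO cells expressing human H3 receptor; radioligand displacement binding.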

T2 sequence (Q9Y5N1 whole entry): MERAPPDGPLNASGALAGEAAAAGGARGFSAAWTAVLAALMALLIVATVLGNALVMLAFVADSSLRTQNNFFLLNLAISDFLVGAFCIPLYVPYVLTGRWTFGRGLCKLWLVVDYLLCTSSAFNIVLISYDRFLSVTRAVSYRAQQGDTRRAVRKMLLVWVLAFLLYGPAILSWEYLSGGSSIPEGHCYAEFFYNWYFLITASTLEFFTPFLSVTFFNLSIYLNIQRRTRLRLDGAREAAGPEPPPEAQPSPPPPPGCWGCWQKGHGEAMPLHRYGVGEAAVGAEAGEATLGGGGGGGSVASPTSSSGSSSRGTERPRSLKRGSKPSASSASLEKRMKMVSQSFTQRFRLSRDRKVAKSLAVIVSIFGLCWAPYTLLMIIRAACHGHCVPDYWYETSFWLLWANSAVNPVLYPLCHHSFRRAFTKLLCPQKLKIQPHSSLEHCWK
T1 sequence (Q9QYN8 whole entry): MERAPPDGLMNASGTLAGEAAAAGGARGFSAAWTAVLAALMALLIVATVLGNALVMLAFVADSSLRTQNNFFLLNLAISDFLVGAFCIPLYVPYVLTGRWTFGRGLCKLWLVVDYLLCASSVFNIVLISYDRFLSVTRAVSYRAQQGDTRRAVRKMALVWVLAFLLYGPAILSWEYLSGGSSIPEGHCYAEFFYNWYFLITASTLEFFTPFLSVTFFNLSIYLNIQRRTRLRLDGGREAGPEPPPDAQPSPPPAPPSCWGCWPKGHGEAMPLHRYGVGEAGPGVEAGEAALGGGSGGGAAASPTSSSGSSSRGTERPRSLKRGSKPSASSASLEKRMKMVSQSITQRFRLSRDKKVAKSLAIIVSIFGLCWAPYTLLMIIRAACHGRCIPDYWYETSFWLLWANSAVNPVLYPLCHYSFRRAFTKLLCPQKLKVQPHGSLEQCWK
Histamine H4 receptor, sequence (Q9H3N8 whole entry): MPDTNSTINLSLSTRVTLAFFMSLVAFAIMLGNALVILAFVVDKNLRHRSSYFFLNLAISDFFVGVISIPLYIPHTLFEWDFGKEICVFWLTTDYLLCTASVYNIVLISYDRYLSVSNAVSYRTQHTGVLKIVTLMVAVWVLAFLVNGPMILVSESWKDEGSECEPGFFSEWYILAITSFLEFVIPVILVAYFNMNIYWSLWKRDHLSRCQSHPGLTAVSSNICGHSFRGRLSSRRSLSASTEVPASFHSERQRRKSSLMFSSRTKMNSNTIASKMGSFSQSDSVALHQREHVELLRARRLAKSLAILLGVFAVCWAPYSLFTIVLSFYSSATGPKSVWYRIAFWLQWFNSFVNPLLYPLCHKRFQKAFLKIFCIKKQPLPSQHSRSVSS

Take `N[C@@H]1C[C@H]1c1cnc[nH]1` [VUF-5296]: the affinity on Histamine H3 receptor [1], expressed as Ki, was 42.2 nM. The compound also came in with a half-maximal effective concentration (EC50) on Histamine H3 receptor [2] of 724 nM.

As to `NCC[C@H]1C[C@H]1c1cnc[nH]1`, on Histamine H3 receptor [1], the affinity, expressed as Ki, was 4.78 nM. Moreover, the EC50 on Histamine H3 receptor [2] is 1410 nM.

Regarding `S=C(NC1CCCCC1)N1CCC(c2cnc[nH]2)CC1` [THIOPERAMIDE], the Ki on Histamine H3 receptor [3] worked out at 2.65 nM.

With `NCC[C@@H]1C[C@@H]1c1cnc[nH]1`, at Histamine H3 receptor [1], the inhibitory constant (Ki) worked out at 1.31 nM. Besides, the EC50 at Histamine H3 receptor [2] is 10 nM.

`N=C(N)SCCc1cnc[nH]1` [IMETIT]: the half-maximal effective concentration (EC50) on Histamine H4 receptor worked out at 51 nM; at Histamine H3 receptor [2], 1.9 nM.

The compound `NC[C@@H]1C[C@@H]1c1cnc[nH]1` displayed a Ki on Histamine H3 receptor [1] of 2.5 nM. Further, a half-maximal effect at Histamine H3 receptor [2] (EC50) was put at 96 nM.

For `N[C@H]1C[C@@H]1c1c[nH]cn1` [VUF-5297], the affinity on Histamine H3 receptor [1] corresponds to a Ki of 4.3 nM. The compound further returned an EC50 at Histamine H3 receptor [2] of 42 nM.

At Histamine H3 receptor [1], `N[C@@H]1C[C@@H]1c1c[nH]cn1` came in with a Ki of 91.2 nM. For the same compound, a half-maximal effect on Histamine H3 receptor [4] (EC50) was put at 2330 nM.

As for `NC[C@@H]1C[C@H]1c1c[nH]cn1`, the affinity at Histamine H3 receptor [1] corresponds to a Ki of 22.6 nM.

In turn, `NC[C@H]1C[C@@H]1c1cnc[nH]1` displayed a Ki at Histamine H3 receptor [1] of 10.1 nM.

Compound `NC[C@H]1C[C@H]1c1cnc[nH]1` had an inhibition constant (Ki) at Histamine H3 receptor [1] of 64.7 nM.

Turning to `N[C@H]1C[C@H]1c1c[nH]cn1`, on Histamine H3 receptor [1], the affinity corresponds to a Ki of 1380 nM.

A word on the Ki: it is a measure of affinity in units of concentration, obtained from inhibition or displacement. A lower Ki goes with higher affinity. As usually defined, the EC50 is the concentration at which the effect is half-maximal.
